# According to ChEMBL document CHEMBL3792381, “Amine-free melanin-concentrating hormone receptor 1 antagonists: Novel 1-(1H-benzimidazol-6-yl)pyridin-2(1H)-one derivatives and design to avoid CYP3A4 time-dependent inhibition” (Bioorg Med Chem, 2016):
# How the values were obtained:
# [1] = biological target: Melanin-concentrating hormone receptor 1 (Homo sapiens, UniProt Q99705); test: Displacement of [125I]-MCH(4 to 19) from human MCHR1 expressed in CHO cell membranes after 1 hr by liquid scintillation counting
# Melanin-concentrating hormone receptor 1 (Homo sapiens, UniProt Q99705), sequence (Q99705 whole entry): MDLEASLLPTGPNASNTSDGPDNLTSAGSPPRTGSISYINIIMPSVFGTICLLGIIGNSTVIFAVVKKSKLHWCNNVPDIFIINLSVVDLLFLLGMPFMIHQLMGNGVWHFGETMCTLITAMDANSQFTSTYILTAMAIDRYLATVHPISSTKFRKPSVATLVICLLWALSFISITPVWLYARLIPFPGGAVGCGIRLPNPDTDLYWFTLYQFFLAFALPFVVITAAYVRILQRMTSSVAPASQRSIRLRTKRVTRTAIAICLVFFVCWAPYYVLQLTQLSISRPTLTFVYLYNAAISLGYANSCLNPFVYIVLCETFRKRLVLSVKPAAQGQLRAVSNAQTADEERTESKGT
# How it was run: (§1)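 Membranes from CHO cells stably expressing human or rat MCHR1, prepared by homogenization and 100,000×g centrifugation, in 20 mM Tris-HCl pH 7.5 with 5 mM EDTA and protease inhibitors. Incubated with test compound and [125I]-MCH(4–19) for 1 h at room temperature. Filtered on PEI-treated GF/C filters and counted by scintillation. Nonspecific binding defined with cold MCH(1–19). IC50 from duplicate experiment.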
# [2] = biological target: Melanin-concentrating hormone receptor 1 (Rattus norvegicus, UniProt P97639); test: Displacement of [125I]-MCH(4-19) from rat MCHR1 expressed in CHO cell membranes after 1 hr by liquid scintillation counting; how it was run: as §1
# Melanin-concentrating hormone receptor 1 (Rattus norvegicus, UniProt P97639), sequence (P97639 whole entry): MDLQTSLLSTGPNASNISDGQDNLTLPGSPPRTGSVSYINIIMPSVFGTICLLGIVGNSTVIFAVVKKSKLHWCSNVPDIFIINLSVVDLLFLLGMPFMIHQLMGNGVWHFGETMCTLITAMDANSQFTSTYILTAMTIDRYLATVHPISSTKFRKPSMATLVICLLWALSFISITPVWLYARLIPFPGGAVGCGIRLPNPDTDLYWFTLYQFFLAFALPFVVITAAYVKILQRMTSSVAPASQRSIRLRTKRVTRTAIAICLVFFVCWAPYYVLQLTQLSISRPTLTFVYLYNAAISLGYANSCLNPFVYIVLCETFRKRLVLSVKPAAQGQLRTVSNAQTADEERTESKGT
# CYP3A4 = CYP3A4 (Homo sapiens, UniProt P08684); test: Time dependent inhibition of CYP3A4 in human liver microsomes assessed as conversion of testosterone to 6beta-hydroxytestosterone by measuring remaining activity at 30 uM by UPLC analysis in presence of NADPH generating system; assay type: ADME; conditions: read-out: Activity
# CYP3A4, sequence (P08684 whole entry): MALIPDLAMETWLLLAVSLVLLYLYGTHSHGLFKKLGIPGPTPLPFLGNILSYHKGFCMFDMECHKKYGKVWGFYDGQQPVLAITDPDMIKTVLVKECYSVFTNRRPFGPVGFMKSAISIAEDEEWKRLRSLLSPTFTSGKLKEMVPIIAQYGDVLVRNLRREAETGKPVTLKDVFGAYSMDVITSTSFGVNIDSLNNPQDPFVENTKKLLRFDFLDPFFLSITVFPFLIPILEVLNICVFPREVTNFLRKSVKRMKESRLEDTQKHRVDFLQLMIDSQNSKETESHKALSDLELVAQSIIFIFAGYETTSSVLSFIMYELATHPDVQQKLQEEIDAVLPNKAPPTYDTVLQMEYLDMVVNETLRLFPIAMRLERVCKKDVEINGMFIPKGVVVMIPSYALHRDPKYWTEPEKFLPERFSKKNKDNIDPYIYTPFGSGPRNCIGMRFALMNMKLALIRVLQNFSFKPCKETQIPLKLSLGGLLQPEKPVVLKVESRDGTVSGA
# How it was run: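 Single-point assay: test compound at 30 µM preincubated with human liver microsomes at 37 °C in phosphate buffer pH 7.4 with an NADPH-generating system. Residual CYP3A4 activity then measured as testosterone 6β-hydroxylation by UPLC. Percent remaining = activity with preincubation (% of DMSO control) over activity without preincubation; n = 2.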
Compound,IC50 [1],IC50 [2],activity at 30 µM (CYP3A4)
CCn1c(C2CC2)nc2ccc(-n3ccc(OCc4ccc(Cl)cc4)cc3=O)cc21,37 nM,34 nM,
Cn1c(CC(C)(C)C)nc2ccc(-n3ccc(OCc4ccc(F)cc4)cc3=O)cc21,> 1000 nM,> 1000 nM,
CCCc1nc2ccc(-n3ccc(OCc4ccc(F)cc4)cc3=O)cc2n1C,34 nM,39 nM,
CCc1nc2ccc(-n3ccc(OCc4ccc(F)cc4)cc3=O)cc2n1C,48 nM,38 nM,
Cn1c(C2CC2)nc2ccc(-n3ccc(OCc4cccc(Cl)c4)cc3=O)cc21,100 nM,72 nM,
Cn1c(CC2CC2)nc2ccc(-n3ccc(OCc4ccc(F)cc4)cc3=O)cc21,90 nM,140 nM,
CCCn1c(C2CC2)nc2ccc(-n3ccc(OCc4ccc(Cl)cc4)cc3=O)cc21,85 nM,110 nM,
Cn1c(C2CC2)nc2ccc(-n3ccc(OCc4csc(C(F)(F)F)c4)cc3=O)cc21,41 nM,29 nM,96%
Cc1nc2ccc(-n3ccc(OCc4ccc(F)cc4)cc3=O)cc2n1C,77 nM,65 nM,
Cn1c(C2CCCC2)nc2ccc(-n3ccc(OCc4ccc(F)cc4)cc3=O)cc21,600 nM,460 nM,
Cn1c(C2CC2)nc2ccc(-n3ccc(OCc4cccs4)cc3=O)cc21,76 nM,120 nM,
Cc1c(C2CC2)nc2cnc(-n3ccc(OCc4ccc(Cl)cc4)cc3=O)cn12,44 nM,,
Cn1c(C2CC2)nc2ccc(-n3ccc(OCc4ccc(Cl)cc4)cc3=O)cc21,35 nM,21 nM,
Cn1c(C2CC2)nc2ccc(-n3ccc(OCc4ccc(F)cc4)cc3=O)cc21,40 nM,28 nM,
Cn1c(C2CC2)nc2ccc(-n3ccc(OCc4ccccc4Cl)cc3=O)cc21,160 nM,140 nM,
